Source: article PMC9476207 (ACS Omega, 2022)

Legend:
Assay in all cases: NCI-60 single-dose antiproliferative screen
Type in all cases: cell-based
T-47D = conditions: Homo sapiens, T47D, 48 h, read-out: growth percent
In short: (§1)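 Cells grown in RPMI 1640 with 5% FBS and 2 mM L-glutamine, plated and held 24 h at 37 °C; time-zero plates TCA-fixed. DMSO stocks were diluted in gentamicin-containing medium to a final 10^-5 M, with a DMSO-only control. Exposure 48 h, 5% CO2. Adherent cells TCA-fixed 1 h at 4 °C, stained with 0.4% SRB, solubilised in 10 mM Trizma base, read at 515 nm. Growth percent derived from ODtzero, ODtest and ODctrl.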

SK-MEL-2 = conditions: Homo sapiens, SK-MEL-2, 48 h, read-out: growth percent
In short: as §1

UACC-257 = conditions: Homo sapiens, UACC-257, 48 h, read-out: growth percent
In short: as §1

NCI-H460 = conditions: Homo sapiens, NCI-H460, 48 h, read-out: growth percent
In short: (§2)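 NCI-60 protocol. Lines were grown in RPMI 1640 with 5% FBS and 2 mM L-glutamine, plated and incubated 24 h at 37 °C; time-zero plates were TCA-fixed. The test compound was dissolved in DMSO, diluted in medium with 50 μg/mL gentamicin and given once at a final 10^-5 M (DMSO control) for 48 h. Cells were fixed with cold TCA (1 h, 4 °C) and stained with 0.4% SRB in 1% acetic acid for 10 min. Dye was dissolved in 10 mM Trizma base and read at 515 nm. Growth percent was calculated from time-zero, test and control ODs.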

MDA-MB-231 ATCC = conditions: Homo sapiens, MDA-MB-231, 48 h, read-out: growth percent
In short: as §2

OVCAR-8 = conditions: Homo sapiens, OVCAR-8, 48 h, read-out: growth percent
In short: as §2

M14 = conditions: Homo sapiens, M14, 48 h, read-out: growth percent
In short: as §2

SR = conditions: Homo sapiens, 48 h, read-out: growth percent
In short: as §1

OVCAR-5 = conditions: Homo sapiens, OVCAR-5, 48 h, read-out: growth percent
In short: as §2

OVCAR-4 = conditions: Homo sapiens, OVCAR-4, 48 h, read-out: growth percent
In short: as §2

HS 578T = conditions: Homo sapiens, 48 h, read-out: growth percent
In short: as §2

SK-OV-3 = conditions: Homo sapiens, SK-OV-3, 48 h, read-out: growth percent
In short: as §1

A549/ATCC = conditions: Homo sapiens, A549, 48 h, read-out: growth percent
In short: as §2

SN12C = conditions: Homo sapiens, 48 h, read-out: growth percent
In short: as §1

EKVX = conditions: Homo sapiens, 48 h, read-out: growth percent
In short: as §2

TK-10 = conditions: Homo sapiens, TK-10, 48 h, read-out: growth percent
In short: as §1

SK-MEL-28 = conditions: Homo sapiens, SK-MEL-28, 48 h, read-out: growth percent
In short: as §1

MDA-MB-435 = conditions: Homo sapiens, MDA-MB-435, 48 h, read-out: growth percent
In short: as §2

SNB-19 = conditions: Homo sapiens, SNB-19, 48 h, read-out: growth percent
In short: as §1

MOLT-4 = conditions: Homo sapiens, MOLT-4, 48 h, read-out: growth percent
In short: as §2

UO-31 = conditions: Homo sapiens, UO-31, 48 h, read-out: growth percent
In short: as §1

BT-549 = conditions: Homo sapiens, BT-549, 48 h, read-out: growth percent
In short: as §2

U251 = conditions: Homo sapiens, U-251, 48 h, read-out: growth percent
In short: as §1

HCT-15 = conditions: Homo sapiens, HCT-15, 48 h, read-out: growth percent
In short: as §2

SW-620 = conditions: Homo sapiens, SW-620, 48 h, read-out: growth percent
In short: as §1

SK-MEL-5 = conditions: Homo sapiens, SK-MEL-5, 48 h, read-out: growth percent
In short: as §1

SF-539 = conditions: Homo sapiens, SF-539, 48 h, read-out: growth percent
In short: as §1

MDA-MB-468 = conditions: Homo sapiens, MDA-MB-468, 48 h, read-out: growth percent
In short: as §2

MALME-3M = conditions: Homo sapiens, 48 h, read-out: growth percent
In short: as §2

SNB-75 = conditions: Homo sapiens, SNB-75, 48 h, read-out: growth percent
In short: as §1

HOP-92 = conditions: Homo sapiens, HOP-92, 48 h, read-out: growth percent
In short: as §2

K-562 = conditions: Homo sapiens, K562, 48 h, read-out: growth percent
In short: as §2

SF-268 = conditions: Homo sapiens, SF-268, 48 h, read-out: growth percent
In short: as §2

CCRF-CEM = conditions: Homo sapiens, 48 h, read-out: growth percent
In short: as §2

KM12 = conditions: Homo sapiens, KM12, 48 h, read-out: growth percent
In short: as §2

COLO205 = conditions: Homo sapiens, COLO 205, 48 h, read-out: growth percent
In short: as §2

COc1cc(CNC(=O)CCCC/C=C/C(C)C)ccc1OCc1cn(-c2ccc([N+](=O)[O-])cc2)nn1 [14e, (E)-N-(3-Methoxy-4-((1-(4-nitrophenyl)-1H-1,2,3-triazol-4-yl)methoxy)benzyl)-8methylnon-6-enamide]
activity at 10 µM (T-47D): 64% | activity at 10 µM (SK-MEL-2): 92% | activity at 10 µM (UACC-257): 82.6% | activity at 10 µM (NCI-H460): 99.8% | activity at 10 µM (MDA-MB-231 ATCC): 75.3% | activity at 10 µM (OVCAR-8): 82.9% | activity at 10 µM (M14): 89.7% | activity at 10 µM (SR): 62.2% | activity at 10 µM (OVCAR-5): 99.2% | activity at 10 µM (OVCAR-4): 87.2% | activity at 10 µM (HS 578T): 95.8% | activity at 10 µM (SK-OV-3): 76.7% | activity at 10 µM (A549/ATCC): 84.1% | activity at 10 µM (SN12C): 91.7% | activity at 10 µM (EKVX): 75.3% | activity at 10 µM (TK-10): 92.7% | activity at 10 µM (SK-MEL-28): 102% | activity at 10 µM (MDA-MB-435): 99.7% | activity at 10 µM (SNB-19): 97.4% | activity at 10 µM (MOLT-4): 79.3% | activity at 10 µM (UO-31): 60.6% | activity at 10 µM (BT-549): 80.4% | activity at 10 µM (U251): 86.4% | activity at 10 µM (HCT-15): 96.2% | activity at 10 µM (SW-620): 99.8% | activity at 10 µM (SK-MEL-5): 76.1% | activity at 10 µM (SF-539): 104% | activity at 10 µM (MDA-MB-468): 77.4% | activity at 10 µM (MALME-3M): 98.4% | activity at 10 µM (SNB-75): 83.9% | activity at 10 µM (HOP-92): 90.3% | activity at 10 µM (K-562): 74.5% | activity at 10 µM (SF-268): 86.1% | activity at 10 µM (CCRF-CEM): 84.9% | activity at 10 µM (KM12): 90% | activity at 10 µM (COLO205): 118%

COc1cc(CNC(=O)CCCC/C=C/C(C)C)ccc1OCc1cn(-c2cccc([N+](=O)[O-])c2)nn1 [14f, (E)-N-(3-Methoxy-4-((1-(3-nitrophenyl)-1H-1,2,3-triazol-4-yl)methoxy)benzyl)-8-methylnon-6-enamide]
activity at 10 µM (T-47D): 72.3% | activity at 10 µM (SK-MEL-2): 88.4% | activity at 10 µM (UACC-257): 94.4% | activity at 10 µM (NCI-H460): 91.8% | activity at 10 µM (MDA-MB-231 ATCC): 88.4% | activity at 10 µM (OVCAR-8): 76.9% | activity at 10 µM (M14): 93.4% | activity at 10 µM (SR): 78.4% | activity at 10 µM (OVCAR-5): 107% | activity at 10 µM (OVCAR-4): 94.2% | activity at 10 µM (HS 578T): 90.8% | activity at 10 µM (SK-OV-3): 93.5% | activity at 10 µM (A549/ATCC): 92% | activity at 10 µM (SN12C): 89.5% | activity at 10 µM (EKVX): 95.1% | activity at 10 µM (TK-10): 105% | activity at 10 µM (SK-MEL-28): 106% | activity at 10 µM (MDA-MB-435): 101% | activity at 10 µM (SNB-19): 68.2% | activity at 10 µM (MOLT-4): 86.6% | activity at 10 µM (UO-31): 74.7% | activity at 10 µM (BT-549): 96.3% | activity at 10 µM (U251): 85.3% | activity at 10 µM (HCT-15): 77.9% | activity at 10 µM (SW-620): 97.4% | activity at 10 µM (SK-MEL-5): 93.2% | activity at 10 µM (SF-539): 94.4% | activity at 10 µM (MDA-MB-468): 72.3% | activity at 10 µM (MALME-3M): 103% | activity at 10 µM (SNB-75): 92% | activity at 10 µM (HOP-92): 70.4% | activity at 10 µM (K-562): 81.5% | activity at 10 µM (SF-268): 92.2% | activity at 10 µM (CCRF-CEM): 90.2% | activity at 10 µM (KM12): 91.2% | activity at 10 µM (COLO205): 107%

COc1cc(CNC(=O)CCCC/C=C/C(C)C)ccc1OCc1cn(-c2ccc(C(F)(F)F)cc2)nn1 [14g, (E)-N-(3-Methoxy-4-((1-(4-(trifluoromethyl)phenyl)-1H-1,2,3-triazol-4-yl)methoxy)benzyl)-8-methylnon-6-enamide]
activity at 10 µM (T-47D): 84.5% | activity at 10 µM (SK-MEL-2): 95.1% | activity at 10 µM (UACC-257): 98.2% | activity at 10 µM (NCI-H460): 16.7% | activity at 10 µM (MDA-MB-231 ATCC): 75.2% | activity at 10 µM (OVCAR-8): 41.1% | activity at 10 µM (M14): 97.5% | activity at 10 µM (SR): 70.4% | activity at 10 µM (OVCAR-5): 96.6% | activity at 10 µM (OVCAR-4): 98.6% | activity at 10 µM (HS 578T): 70.7% | activity at 10 µM (SK-OV-3): 91.3% | activity at 10 µM (A549/ATCC): 49% | activity at 10 µM (SN12C): 65.6% | activity at 10 µM (EKVX): 88.2% | activity at 10 µM (TK-10): 20.4% | activity at 10 µM (SK-MEL-28): 107% | activity at 10 µM (MDA-MB-435): 107% | activity at 10 µM (SNB-19): 76.1% | activity at 10 µM (MOLT-4): 80.3% | activity at 10 µM (UO-31): 92.8% | activity at 10 µM (BT-549): 80.4% | activity at 10 µM (U251): 46.7% | activity at 10 µM (HCT-15): 59.7% | activity at 10 µM (SW-620): 41.3% | activity at 10 µM (SK-MEL-5): 97.1% | activity at 10 µM (SF-539): 81.9% | activity at 10 µM (MDA-MB-468): 70.2% | activity at 10 µM (MALME-3M): 99.7% | activity at 10 µM (SNB-75): 49.7% | activity at 10 µM (HOP-92): 13.8% | activity at 10 µM (K-562): 76.3% | activity at 10 µM (SF-268): 87.8% | activity at 10 µM (CCRF-CEM): 68.8% | activity at 10 µM (KM12): 81.2% | activity at 10 µM (COLO205): 72.6%

COc1cc(CNC(=O)CCCC/C=C/C(C)C)ccc1OCc1cn(-c2ccc(F)cc2)nn1 [14h, (E)-N-(4-((1-(4-Fluorophenyl)-1H-1,2,3-triazol-4-yl)methoxy)-3-methoxybenzyl)-8-methylnon-6-enamide]
activity at 10 µM (T-47D): 73.8% | activity at 10 µM (SK-MEL-2): 111% | activity at 10 µM (UACC-257): 90.2% | activity at 10 µM (NCI-H460): 75.7% | activity at 10 µM (MDA-MB-231 ATCC): 69.1% | activity at 10 µM (OVCAR-8): 71.5% | activity at 10 µM (M14): 94% | activity at 10 µM (SR): 76.7% | activity at 10 µM (OVCAR-5): 97.6% | activity at 10 µM (OVCAR-4): 82.2% | activity at 10 µM (HS 578T): 77.7% | activity at 10 µM (SK-OV-3): 86.4% | activity at 10 µM (A549/ATCC): 84.3% | activity at 10 µM (SN12C): 82.4% | activity at 10 µM (EKVX): 72.7% | activity at 10 µM (TK-10): 103% | activity at 10 µM (SK-MEL-28): 102% | activity at 10 µM (MDA-MB-435): 98.8% | activity at 10 µM (SNB-19): 81.3% | activity at 10 µM (MOLT-4): 82.6% | activity at 10 µM (UO-31): 86% | activity at 10 µM (BT-549): 91% | activity at 10 µM (U251): 83.9% | activity at 10 µM (HCT-15): 89.6% | activity at 10 µM (SW-620): 91% | activity at 10 µM (SK-MEL-5): 83.7% | activity at 10 µM (SF-539): 92.2% | activity at 10 µM (MDA-MB-468): 68.2% | activity at 10 µM (MALME-3M): 103% | activity at 10 µM (SNB-75): 83.5% | activity at 10 µM (HOP-92): 66.2% | activity at 10 µM (K-562): 68.7% | activity at 10 µM (SF-268): 87.2% | activity at 10 µM (CCRF-CEM): 79.7% | activity at 10 µM (KM12): 94.5% | activity at 10 µM (COLO205): 120%
